In ChEMBL document CHEMBL2311419, “Discovery of coumarin-dihydropyridine hybrids as bone anabolic agents” (J Med Chem, 2013):
The source made the active and inactive calls. The rule behind the calls is not given here.

Key:
Calvarial osteoblast [1] = test: Induction of osteoblastogenesis in mouse calvarial osteoblasts assessed as increase in RUNX2 expression at 100 pM to 10 nM by Western blotting analysis; assay type: functional, cell-based
Mus musculus [2] = test: Hepatotoxicity against BALB/c mouse assessed as morphological changes at 1 to 10 mg/kg/day, po after 2 months; assay type: toxicity, organism-based; set-up: route oral; details: in vivo
Mus musculus [3] = species on record: Mus musculus; test: Stimulation of alkaline phosphatase activity in mouse calvarial osteoblasts at 1 pM to 1 uM after 48 hrs by spectrophotometric analysis
Method in brief: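 Calvarial osteoblasts were exposed to compounds over 1 pM to 1 µM. ALP activity was read spectrophotometrically as optical density at 405 nm. Results were expressed as % ALP activity, with EC50 and Emax derived from the concentration series.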

Mus musculus [4] = test: Induction of new bone formation in ovariectomized BALB/c mouse model assessed as increase in bone formation rate at 1 mg/kg/day, po qd for 8 weeks by bone histomorphometry analysis (Rvb =0.10 um'3/um'2/day); assay type: functional
Mus musculus [5] = test: Induction of osteoblast differentiation in ovariectomized BALB/c mouse model assessed as upregulation of BMP2 mRNA expression po administered qd for 8 weeks by qPCR analysis; assay type: functional, organism-based
Mus musculus [6] = test: Antiosteoporotic activity in ovariectomized BALB/c mouse model assessed as restoration of ovariectomy-induced increase in trabecular separation at 1 mg/kg/day, po qd for 8 weeks (reference value: 0.99+/-0.08mm); assay type: functional, Trabecula
Mus musculus [7] = test: Antiosteoporotic activity in ovariectomized BALB/c mouse model assessed as restoration of ovariectomy-induced reduction in trabecular number at 1 mg/kg/day, po qd for 8 weeks (reference value: 0.12+/-0.02 /mm); assay type: functional, Trabecula
Calvarial osteoblast [8] = test: Induction of osteoblastogenesis in mouse calvarial osteoblasts assessed as increase in expression of osteocalcin gene at 100 pM by qPCR analysis relative to control; assay type: functional, cell-based
Mus musculus [9] = test: Antiosteoporotic activity in ovariectomized BALB/c mouse model assessed as restoration of ovariectomy-induced reduction in bone volume/trabecular volume at 5 mg/kg/day, po qd for 8 weeks (reference value: 0.45+/-0.07%); assay type: functional, Trabecula; set-up: scale not given: the % may be the effect or the level left
Mus musculus [10] = test: Inhibition of osteoclastogenesis in ovariectomized BALB/c mouse model assessed as suppression of TRAP gene expression at 1 mg/kg/day, po qd for 8 weeks by qPCR analysis; assay type: functional, organism-based
Mus musculus [11] = test: Induction of osteoblast differentiation in ovariectomized BALB/c mouse model assessed as upregulation of COL1 mRNA expression po administered qd for 8 weeks by qPCR analysis; assay type: functional, organism-based
Calvarial osteoblast [12] = test: Induction of osteoblastogenesis in mouse calvarial osteoblasts assessed as increase in expression of ALP gene at 100 pM to 10 nM by qPCR analysis relative to control; assay type: functional
Calvarial osteoblast [13] = test: Induction of osteoblastogenesis in mouse calvarial osteoblasts assessed as increase in expression of RUNX2 gene at 100 pM to 10 nM by qPCR analysis relative to control; assay type: functional
Mus musculus [14] = test: Induction of new bone formation in ovariectomized BALB/c mouse model assessed as increase in bone formation rate at 5 mg/kg/day, po qd for 8 weeks by bone histomorphometry analysis (Rvb =0.10 um'3/um'2/day); assay type: functional
Mus musculus [15] = test: Induction of new bone formation in ovariectomized BALB/c mouse model assessed as increase in mineral apposition rate at 1 mg/kg/day, po qd for 8 weeks by bone histomorphometry analysis (Rvb =0.11 um/day); assay type: functional
Calvarial osteoblast [16] = test: Induction of mineralization in mouse calvarial osteoblasts assessed as increase of mineralized nodules formation at 100 pM after 21 days by alizarin red-S staining based spectrophotometric analysis; assay type: functional
Calvarial osteoblast [17] = test: Induction of proliferation of mouse calvarial osteoblasts at 1 pM to 1 uM after 48 hrs; assay type: functional, cell-based
Calvarial osteoblast [18] = test: Induction of osteoblastogenesis in mouse calvarial osteoblasts assessed as increase in expression of BMP2 gene at 100 pM by qPCR analysis relative to control; assay type: functional, cell-based
Calvarial osteoblast [19] = test: Induction of osteoblastogenesis in mouse calvarial osteoblasts assessed as increase in BMP2 expression at 100 pM to 10 nM by Western blotting analysis; assay type: functional, cell-based
Mus musculus [20] = test: Antiosteoporotic activity in ovariectomized BALB/c mouse model assessed as restoration of ovariectomy-induced increase in structural model index at 1 mg/kg/day, po qd for 8 weeks; assay type: functional, organism-based
[21] = Cytotoxicity against mouse calvarial osteoblasts assessed as cell viability at 1 pM to 1 uM after 48 hrs by MTT assay; assay type: cell-based; details: calvarial osteoblast
Mus musculus [22] = test: Antiosteoporotic activity in ovariectomized BALB/c mouse model assessed as restoration of ovariectomy-induced increase in structural model index at 5 mg/kg/day, po qd for 8 weeks; assay type: functional, organism-based
Mus musculus [23] = test: Inhibition of osteoclastogenesis in ovariectomized BALB/c mouse model assessed as suppression of TRAP gene expression at 5 to 10 mg/kg/day, po qd for 8 weeks by qPCR analysis; assay type: functional, organism-based
Mus musculus [24] = test: Antiosteoporotic activity in ovariectomized BALB/c mouse model assessed as restoration of ovariectomy-induced increase in trabecular separation at 5 mg/kg/day, po qd for 8 weeks (reference value: 0.99+/-0.08mm); assay type: functional, Trabecula
Mus musculus [25] = test: Induction of new bone formation in ovariectomized BALB/c mouse model assessed as increase in bone formation rate at 10 mg/kg/day, po qd for 8 weeks by bone histomorphometry analysis (Rvb =0.10 um'3/um'2/day); assay type: functional
Mus musculus [26] = test: Inhibition of osteoclastogenesis in ovariectomized BALB/c mouse model assessed as increase in OPG/RANKL ratio at 5 to 10 mg/kg/day, po qd for 8 weeks by qPCR analysis; assay type: functional, organism-based
Mus musculus [27] = test: Inhibition of osteoclastogenesis in ovariectomized BALB/c mouse model assessed as increase in OPG/RANKL ratio at 1 mg/kg/day, po qd for 8 weeks by qPCR analysis; assay type: functional, organism-based
Mus musculus [28] = test: Antiosteoporotic activity in ovariectomized BALB/c mouse model assessed as restoration of ovariectomy-induced reduction in trabecular number at 5 mg/kg/day, po qd for 8 weeks (reference value: 0.12+/-0.02 /mm); assay type: functional, Trabecula
Mus musculus [29] = test: Antiosteoporotic activity in ovariectomized BALB/c mouse model assessed as restoration of ovariectomy-induced reduction in bone volume/trabecular volume at 1 mg/kg/day, po qd for 8 weeks (reference value: 0.45+/-0.07%); assay type: functional, Trabecula; set-up: scale not given: the % may be the effect or the level left
Mus musculus [30] = test: Inhibition of bone turnover in ovariectomized BALB/c mouse model assessed as reduction in ovariectomy-induced serum osteocalcin levels at 1 to 5 mg/kg/day, po qd for 8 weeks by ELISA relative to control; assay type: functional, organism-based
Calvarial osteoblast [31] = test: Induction of mineralization in mouse calvarial osteoblasts assessed as increase of mineralized nodules formation measuring concentration required for maximum activity after 21 days by alizarin red-S staining based spectrophotometric analysis; assay type: functional
Calvarial osteoblast [32] = test: Induction of osteoblastogenesis in mouse calvarial osteoblasts assessed as increase in expression of COL1 gene at 100 pM to 10 nM by qPCR analysis relative to control; assay type: functional
Calvarial osteoblast [33] = test: Induction of osteoblastogenesis in mouse calvarial osteoblasts assessed as increase in expression of COL1 gene at 100 pM by qPCR analysis relative to control; assay type: functional, cell-based

In the case of `CCOC(=O)C1=C(C)NC2=C(C(=O)CCC2)C1c1cc(C(C)CC)c2oc(=O)c(C(=O)OC)cc2c1` (stereo not drawn), the Activity (Calvarial osteoblast [1]) is reported as “Active”, the Activity (Mus musculus [2]) is reported as “Non-toxic” and the Activity (Mus musculus [3]) is reported as 80%. The Activity (Mus musculus [4]) was 0.37 um3/um2/day, the Activity (Mus musculus [5]) was “Dose-dependent effect” and the Activity (Mus musculus [6]) was 0.66 mm. The Activity (Mus musculus [7]) was 0.4 /millimeter, the Activity (Calvarial osteoblast [8]) was “Active” and the Activity (Mus musculus [9]) was 2.33%. For the same compound, the inhibition (Mus musculus [10]) was “Active”, the Activity (Mus musculus [11]) was “Dose-dependent effect” and the “fold change (FC)” value (Calvarial osteoblast [12]) was 1.5. For the same compound, the “fold change (FC)” value (Calvarial osteoblast [13]) was 1.5, the Activity (Mus musculus [14]) was 0.33 um3/um2/day and the Activity (Mus musculus [15]) was 0.291 micrometer/day. For the same compound, the Activity (Calvarial osteoblast [16]) was 65%, the Activity (Calvarial osteoblast [17]) was “Active” and the Activity (Calvarial osteoblast [18]) was “Active”. For the same compound, the Activity (Calvarial osteoblast [19]) was “Active”, the Activity (Mus musculus [20]) was “Active” and the Activity [21] was “Non-toxic”. For the same compound, the Activity (Mus musculus [22]) was “Active”, the inhibition (Mus musculus [23]) was “Active” and the Activity (Mus musculus [24]) was 0.72 mm. The Activity (Mus musculus [25]) was 0.31 um3/um2/day, the inhibition (Mus musculus [26]) was “Active” and the inhibition (Mus musculus [27]) was “Active”. For the same compound, the Activity (Mus musculus [28]) was 0.3 /millimeter, the Activity (Mus musculus [29]) was 2.85% and the inhibition (Mus musculus [30]) was “Active”. For the same compound, the “Concentration for maximum mineralization” value (Calvarial osteoblast [31]) was 100 pM, the “fold change (FC)” value (Calvarial osteoblast [32]) was 1.5 and the Activity (Calvarial osteoblast [33]) was “Active”.
